Screens deposited in PubChem by Broad Institute.
Rows were chosen to be rich in hits. Some 2% of all compounds tested hit in one or more screens of this group.
CaV13 ICDI inh – Disruptors of the CACNA1D IQ motif to Ca2+-dependent inactivation inhibitor domain association, primary screening, Förster resonance energy transfer in intact living … | hit rate 0.098% among 340,000 | HEK cells, CFP/YFP FRET ICDI-IQ, plate reader, 10 min; percent FRET-ratio fall versus neutral wells | AID 743397 | inhibition, % at 12.3 µM;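 active = mean replicate inhibition of at least 30% and at least 1% of replicates passing that level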;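 also: 0% = median of the neutral control wells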
FN deposit inh – fibronectin deposition inhibition. AH1F fibroblasts, Alexa488-fibronectin deposition fluorescence, overnight. inhibition, % at 12.6 µM. hit rate 0.086% among 350,000. AID 743247;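 active = mean inhibition across replicates of 30% or more, regardless of how many single replicates reach that level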;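 also: positive control wells lacked labelled fibronectin entirely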
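Assay system: AH1F fibroblasts assembling fluorescent fibronectin matrix; Amount: 10000 AH1F cells per well; Buffer or medium: DMEM, 2% serum; Probe or stimulus: Alexa488-fibronectin, 24 nM final in well; Doses: single compound dose, delivered by pin transfer; Incubation: 1 h adhesion, overnight exposure; Measured by: fluorescence 485/525 nm; Read-out: fibronectin deposition inhibition.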
Xi reactivation – activators of X-chromosome reactivation in mouse fibroblasts; XiGFP mouse fibroblasts, % GFP-positive cells imaging, 3 d; cells co-treated with 5-aza-dC sensitizer; scaled so ellipticine positive control = 100%; activation, % at 7.58 µM; hit rate 0.055% among 360,000;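 active = mean normalized replicate activation at least 10% and every replicate at or above 10%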;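 also: 0% = median of on-plate neutral control wells and 100% = ellipticine 6 µM median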
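assay system = SV40-immortalized XiGFP fibroblast cells, line 68-5-11 | buffer or medium = DMEM plus 5-aza-dC sensitizer | doses = single-point pinned compound dosing | times = 3-day compound exposure, then 15 min fixation at room temperature | benchmarks = positive control ellipticine, 6 µM final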
DENV2 CPE rescue – protects cells from dengue virus 2 cytopathic effect; DENV2-infected cells, cytopathic effect rescue, plate reader; CPE inhibition, % at 9.99 µM; hit rate 1.7% among 350,000; in the data active = CPE inhibition above about 20%, passing the limit was not always enough; tested in BHK-21 cells;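 also: 0% = median of neutral control wells and 100% = median of positive control wells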
CASP6 VEID inh – caspase-6 (human) enzyme inhibition; purified caspase-6, Z-VEID-R110 cleavage fluorescence; P55212; inhibition, % at 12.5 µM; hit rate 0.53% among 350,000;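 active = mean inhibition across replicates at least about 35%, with every replicate also reaching that limit, limit read from the data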;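 also: 0% = median of neutral control wells and 100% = no fluorescence left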
Target sequence (P55212 24-179 limits assumed): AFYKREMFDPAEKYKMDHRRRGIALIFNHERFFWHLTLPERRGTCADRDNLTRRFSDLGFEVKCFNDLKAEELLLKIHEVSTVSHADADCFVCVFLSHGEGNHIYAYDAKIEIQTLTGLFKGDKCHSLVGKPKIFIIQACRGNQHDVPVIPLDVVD
Target sequence (P55212 194-293 limits assumed): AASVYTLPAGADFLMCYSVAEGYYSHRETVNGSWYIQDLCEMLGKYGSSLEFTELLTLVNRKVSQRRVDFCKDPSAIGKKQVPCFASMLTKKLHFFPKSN
An asterisk follows results filed as active; ? = inconclusive; . = not tested or not shown; ! = not confirmed by another sample.

SMILES	CaV13 ICDI inh	FN deposit inh	Xi reactivation	DENV2 CPE rescue	CASP6 VEID inh
O=C(Nc1cccc(C(F)(F)F)c1)c1cccc(NS(=O)(=O)c2ccc(Br)c(C(=O)O)c2)c1	2	-4	0	2	-2
C/C=C/c1ccc2c(c1)O[C@H](CN(C)C(C)=O)[C@H](C)CN([C@@H](C)CO)S2(=O)=O	.	5	-1	45*	1
Cc1ccc(SCC(=O)c2ccc(CC(=O)O)s2)cc1	-5	-12	0	-3	65*
C[C@@H]1CN([C@H](C)CO)C(=O)c2cc(C#CC(C)(C)O)cnc2O[C@H]1CN(C)Cc1cncnc1	.	-1	-1	3	1
CN(C)CC(=O)Nc1ccc2c(c1)[C@@H]1C[C@H](CC(=O)NCc3ccccc3)O[C@H](CO)[C@@H]1O2	.	0	1	-6	-2
C[C@@H]1CCCCO[C@H](CN(C)C(=O)Cc2ccccc2)[C@H](C)CN([C@H](C)CO)C(=O)c2cc(NS(=O)(=O)c3ccc(Cl)cc3)ccc2O1	.	3	0	1	-3
COCC(=O)Nc1ccc2c(c1)OC[C@@H](C)N(C(=O)COC)C[C@@H](C)[C@H](OC)CN(C)C2=O	.	-2	0	53*	-2
COc1ccc(-c2nc3ccc(Br)cn3c2Cc2cccc(F)c2)cc1OC	-4	7	0	9	3
Cc1noc(C)c1NC(=O)Nc1ccc2c(c1)C(=O)N([C@@H](C)CO)C[C@@H](C)[C@@H](CN(C)C(=O)Nc1ccc(C(F)(F)F)cc1)OCCCC[C@@H](C)O2	.	6	0	-8	-2
C[C@@H]1CN([C@H](C)CO)C(=O)c2cc(C#CC3(O)CCCC3)cnc2O[C@@H]1CN(C)Cc1cccnc1	.	-2	-1	25*	-2
CCCNC(=O)[C@@H]1[C@@H](CO)[C@@H]2Cn3c(cccc3=O)[C@@H]2N1Cc1cccc(F)c1	.	-5	0	-6	1
O=C1C2C3C=CC(C2C(=O)N1c1nccs1)C1C(=O)N(c2nccs2)C(=O)C31 (stereo not drawn)	-3	-1	0	0	9
Cc1c(C(=O)NCc2cccc(C(F)(F)F)c2)sc(=O)n1Cc1ccc(C(=O)N(C)C)cc1	47*	16	0	4	-1
COc1ccc(S(=O)(=O)N2CCOC2CNC(=O)C(=O)NCc2ccccn2)cc1 (stereo not drawn)	.	.	0	-6	0
C[C@@H]1CN([C@H](C)CO)C(=O)CCCn2nncc2CO[C@H]1CN(C)S(=O)(=O)c1ccccc1C#N	.	7	0	.	.
CCN1CCC(N2CCN(c3ccc(F)cc3)CC2)CC1	-3	-7	0	28*	-28
CCCNC(=O)N1C[C@@H]2N[C@H](C1)C2c1ccc(-c2cccc(OC)c2)cc1 (stereo partly drawn)	.	-4	0	2	-2
COc1ccc(C[C@H]2CN3C(=NC[C@@H]3Cc3ccccc3)N2CCNC(=O)CCC2CCCCC2)cc1	65*	2	0	-7	15
CCC(=O)N(C)C[C@@H]1Oc2ncc(-c3ccc(C#N)cc3)cc2C(=O)N([C@@H](C)CO)C[C@@H]1C	.	-8	0	?	-2
COc1c(/C=C2\SC(=Nc3ccccc3Cl)NC2=O)cccc1[N+](=O)[O-]	-4	11	0	8	-1
COc1ccc(C)cc1N(CC(=O)Nc1ccc(S(=O)(=O)N2CCOCC2)cc1)S(C)(=O)=O	-3	4	0	24*	-2
Cc1ccnc2nc(C(=O)OCC(=O)c3ccc(NC(=O)CC(C)C)cc3)nn12	-7	10	0	18	0
CN1C(=O)N[C@@H]2c3ccccc3O[C@@]1(C)[C@@H]2COC(=O)c1ccc([N+](=O)[O-])cc1	.	.	.	38*	-3
COCC#Cc1ccc2c(c1)O[C@H](CN(C)C(=O)C1CC1)[C@@H](C)CN([C@H](C)CO)S2(=O)=O	.	-5	0	-8	4
C[C@@H]1CN([C@H](C)CO)C(=O)c2cc(NC(=O)Nc3ccc(C(F)(F)F)cc3)ccc2O[C@@H](C)CCCCO[C@@H]1CN(C)C(=O)Cc1ccccc1	.	.	0	82*	2
SMILES	CaV13 ICDI inh	FN deposit inh	Xi reactivation	DENV2 CPE rescue	CASP6 VEID inh
O=[N+]([O-])c1ccc(O)c2ncccc12	-6	-13	1	-5	63*
CC(C)CC#Cc1cnc2c(c1)C(=O)N([C@@H](C)CO)C[C@@H](C)[C@H](CN(C)C(=O)CN1CCOCC1)O2	.	-12	-1	1	1
COc1ccccc1S(=O)(=O)Nc1ccc2c(c1)OC[C@H](C)NC[C@H](C)[C@@H](OC)CN(C)C2=O	.	-5	0	-3	0
COc1ccccc1CCN=C(N)NS(=O)(=O)c1ccc(F)cc1	-6	2	0	55*	1
CCN1CCN(c2cc(C)c3cc(NC(=O)c4cccs4)ccc3n2)CC1	-6	3	12*	-7	-16
COc1ccc(S(=O)(=O)N(C)C[C@@H]2Oc3c(NS(=O)(=O)c4ccc(C)cc4)cccc3C(=O)N([C@H](C)CO)C[C@H]2C)cc1	.	.	-1	43*	2
CC(=O)N[C@H]1C=C[C@H](CC(=O)NCc2ccc(Cl)cc2)O[C@H]1CO	.	.	0	32*	3
COc1cc(/C=C2\C(=N)N3N=C(S(C)(=O)=O)SC3=NC2=O)ccc1OS(=O)(=O)c1ccc(C)cc1	-3	-2	0	?	50*
C[C@@H]1CN([C@H](C)CO)C(=O)c2cccc(NS(C)(=O)=O)c2O[C@H]1CN(C)S(=O)(=O)c1cccs1	.	-8	-1	12	-7
C[C@@H]1CN([C@H](C)CO)C(=O)c2cc(NC(=O)Cc3ccccc3)ccc2O[C@@H](C)CCCCO[C@H]1CN(C)Cc1ccc(C(F)(F)F)cc1	.	.	0	-23	.
Nc1c(Br)cc(Br)c2c1[nH]c(=O)c1ccccc12	-5	-5	1	3	39*
CCCCNc1nc(NCc2ccccc2)nc2ccccc12	-5	4	0	-15	44*
O=C(O)CCC(=O)Nc1sc2c(c1C(=O)Nc1cccc3ccccc13)CCCCC2	-3	-19	0	.	.
Cc1nc2ccccc2n1C(c1cccnc1)c1nc2ccccc2[nH]1 (stereo not drawn)	-8	3	0	38*	-4
Cc1ccc(-c2nc3ccsc3c(=O)[nH]2)cc1	60*	-15	0	9	0
